Compound activity from PubChem BioAssay.
Hits are enriched below; roughly 3.7% of the tested compounds scored in any of these assays.
Kir21 block – inhibitors of mouse Kir2.1 inward-rectifier potassium channel. AID 1672. B-score at 10 µM. HEK293-Kir2.1, FluxOR thallium flux fluorescence; active compounds read low. actives 0.85% (n = 310,000);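 active = fluorescence ratio B-score at or below minus 3 SD of library scores, with starting-brightness B-score within 2 SD, cut at about -4.2 in these data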;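 note: channel flux triggered by added potassium and thallium sulfate stimulus; B-score of peak minus minimum fluorescence over baseline after thallium stimulus; more negative B-score means stronger Kir2.1 block with less thallium influx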
Target sequence (P35561 whole entry, looked up): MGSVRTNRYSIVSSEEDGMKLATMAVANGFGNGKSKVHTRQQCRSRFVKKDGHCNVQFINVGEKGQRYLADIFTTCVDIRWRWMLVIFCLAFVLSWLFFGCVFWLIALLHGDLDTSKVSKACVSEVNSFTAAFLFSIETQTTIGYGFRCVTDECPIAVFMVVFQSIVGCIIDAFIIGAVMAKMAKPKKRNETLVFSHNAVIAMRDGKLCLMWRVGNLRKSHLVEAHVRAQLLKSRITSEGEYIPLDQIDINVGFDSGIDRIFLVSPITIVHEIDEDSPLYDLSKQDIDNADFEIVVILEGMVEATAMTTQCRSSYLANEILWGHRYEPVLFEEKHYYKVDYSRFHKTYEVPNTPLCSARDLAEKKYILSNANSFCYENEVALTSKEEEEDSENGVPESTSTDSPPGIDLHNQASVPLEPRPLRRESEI
KCNQ1 pot – potentiators or activators of human KCNQ1 potassium channel. B-score at 10 µM. P51787. CHO-K1 KCNQ1, thallium flux FluxOR fluorescence; active compounds read high. actives 0.35% (n = 310,000). AID 2648;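 active = fluorescence ratio B-score, a plate-corrected score, at least three library SD, with initial intensity B-score within 5 SD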
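Test system: CHO-K1 cells stably expressing KCNQ1 / Medium: assay buffer / Also added: depolarizing K+/Tl+ stimulus, K2SO4 and Tl2SO4 each 12.5 mM in 5x stock / Incubation: 90 min dye loading and 20 min compound exposure, both at room temperature / Signal: thallium influx via FluxOR fluorescence, kinetic imaging / Evaluation: B score of baseline-normalized fluorescence ratio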
KCNK9 inh – inhibitors of human KCNK9 two-pore domain potassium channel; Q9NPC2; actives 1.2% (n = 310,000); B-score at 10 µM; HEK293 KCNK9, FluxOR thallium flux fluorescence; active compounds read low;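 active = ratio B-score over 3 SD below the library mean, with starting fluorescence within 5 SD of its mean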;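 note: negative B-score means less thallium flux so channel inhibition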
KCNQ1 block – human KCNQ1 channel inhibition; actives 1.3% (n = 310,000); AID 2642; B-score at 10 µM; P51787; CHO-K1 KCNQ1, FluxOR thallium flux fluorescence; active compounds read high;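 active = compounds whose thallium flux B-score, printed positive for inhibition, exceeds three library SD while starting fluorescence stays within three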;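 note: channel opened by potassium depolarization with thallium stimulus after 20 min compound exposure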
KCNK3 inh – human KCNK3 channel inhibition, primary screen | O14649 | CHO-KCNK3 thallium flux, FluxOR fluorescence; active compounds read low | B-score at 10 µM | actives 0.84% (n = 340,000);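 active = B-score under library mean minus 4 SD, starting fluorescence ratio at most library mean plus 5 SD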;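 note: more negative B-score means stronger inhibition of thallium flux through KCNK3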
hERG rescue – compounds protecting human hERG from proarrhythmic drug block | Q12809 | actives 0.51% (n = 310,000) | CHO-hERG, FluxOR thallium flux, dofetilide IC70 present | activation (rescue from dofetilide block), less the hit threshold, % at 10 µM;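 active = activation above the mean of controls blocked by dofetilide plus 5 SD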;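 note: thallium influx through hERG after potassium depolarization seen as dye fluorescence rise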
KCNK9 inh conf – confirmation of human KCNK9 potassium channel inhibitors; inhibition, % at 10 µM; AID 492992; HEK293 KCNK9 cells, FluxOR thallium flux fluorescence; actives 43% (n = 4,900); shares compounds with KCNK9 inh;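 active = thallium signal inhibited by more than 5 SD of the compound-free buffer control wells, on both duplicate plates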;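 note: 0% = assay buffer control wells without compound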
Kir2-1 spec – tests whether KCNK9 modulators also affect mouse Kir2.1; shares compounds with KCNK9 inh; Kir2.1 cells, FluxOR thallium flux fluorescence; inhibition, % at 10 µM; actives 4% (n = 4,900); AID 492993;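 active = thallium signal drop more than 5 SD beyond the mean of the no-compound control wells, seen in both duplicate plates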;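 note: signal is fluorescence rise after thallium addition divided by baseline fluorescence; plate controls were assay buffer only for no effect and full block by chlorpromazine control for full effect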
HEK293 Tl ctr – second counter-screen for KCNK9 modulators: effect in non-induced cells | shares compounds with KCNK9 inh | inhibition, % at 10 µM | actives 40% (n = 4,900) | non-induced KCNK9-HEK293, FluxOR thallium flux;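 active = thallium signal drop beyond 5 SD of the untreated control mean, on both duplicate plates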;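 note: plate controls were buffer only IC0 wells for no effect and SID17386958 at its maximal inhibitory level for full effect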
Starred values were filed as active, the others as inactive; i = inactive; . = no result given.

SMILES	Kir21 block	KCNQ1 pot	KCNK9 inh	KCNQ1 block	KCNK3 inh	hERG rescue	KCNK9 inh conf	Kir2-1 spec	HEK293 Tl ctr
CCN(CC)C(=O)[C@H]1CC(CC(=O)NCc2ccco2)C(=O)N2CCc3c([nH]c4ccc(OC)cc34)[C@]12C (stereo partly drawn)	.	.	.	.	i	.	.	.	.
Cc1ccc(C#N)c(SCc2cccc(Br)c2)n1	0.53	i	-12*	i	i	-4	42%*	i	48%*
CSc1ccc(C(=O)C2CCCN(Cc3cccc4nccnc34)C2)cc1 (stereo not drawn)	-0.25	i	i	i	i	-18	i	i	i
CC(=C/c1ccc(C(C)C)cc1)/C=N/NC(=O)Cn1nnnc1N	0.2	i	i	i	i	-11	.	.	.
CCOc1ccc(/C=C2\SC(=S)N(N3C(=O)C4CC4C3=O)C2=O)cc1 (stereo not drawn)	-0.19	i	i	i	i	-6	.	.	.
COc1cccc(N2CCN(C(=O)CCSCc3ccccc3F)CC2)c1	1.1	i	i	i	i	-21	i	i	i
Cc1ccnc(NC(=O)C23CC4CC(CC(C4)C2)C3)c1	-0.33	i	i	i	i	-3	i	i	i
O=C(c1ccc(Br)o1)N1CCc2ccccc21	-1.4	i	i	i	.	-11	.	.	.
CCOc1ccc(/C=C2\SC(=S)N(NS(=O)(=O)c3ccc(C)cc3)C2=O)cc1OC	0.72	i	i	i	i	-18	i	i	i
COC(=O)c1ccc(S(=O)(=O)N2CCN(C(c3ccccc3)c3ccccc3)CC2)n1C	1.1	i	i	i	i	-3	i	i	i
CC1(C)C2CC=C(/C=N/NC(=S)NCCc3ccccc3)C1C2 (stereo not drawn)	2.3	i	i	i	i	-18	i	i	i
CCCC(c1nnnn1Cc1ccc(OC)cc1)N1CCN(c2ccccc2)CC1 (stereo not drawn)	0.05	i	i	i	i	-2	.	.	.
O=C(c1ccc(-c2ccccc2)cc1)C1CCCN(C(=O)c2ccncc2)C1 (stereo not drawn)	0.73	i	i	i	i	-12	.	.	.
O=C(Nc1ccc(Oc2cccnc2)cc1)C1CCN(Cc2ccccc2)CC1	-3.5	i	i	i	i	-6	.	.	.
COc1ccccc1C(=O)N1c2ccccc2Sc2ccccc21	0.59	i	-14*	i	i	-10	54%*	i	42%*
O=C(CN(Cc1cccs1)C(=O)CNS(=O)(=O)c1ccc(Cl)cc1)NCC1CCCO1 (stereo not drawn)	-0.04	i	i	i	i	-7	.	.	.
O=C(CSc1ccc2ccccc2n1)N1CCC(c2noc3ccc(F)cc23)CC1	-0.66	i	-9*	i	i	-9	i	i	i
CCOC(=O)c1c(NC(=O)CSc2nnc(-c3ccccc3)n2CC)sc(C(C)=O)c1C	0.54	i	i	i	i	-4	.	.	.
COc1ccccc1NC(=O)C12CC3CC(C1)CC(c1ccc(C)cc1)(C3)C2	-0.64	i	i	i	i	-12	i	i	i
Cc1ccc(C(=O)N2CCCC(N3CCN(c4ccccc4F)CC3)C2)s1 (stereo not drawn)	-0.35	i	i	i	i	-9	i	i	i
COc1ccc(OC)c(C2CC(=O)N3CN(c4cccc(Cl)c4C)CSC3=C2C#N)c1 (stereo not drawn)	0.85	i	i	i	i	-19	.	.	.
Cn1c(SCC2CCCO2)nnc1-c1ccc([N+](=O)[O-])cc1 (stereo not drawn)	1.5	i	i	i	i	-12	.	.	.
COc1ccc(OC)c(Nc2nc(-c3sc(NC(=O)CC(C)C)nc3C)cs2)c1	0.64	i	-16*	i	i	-8	40%*	i	32%*
Cc1ccc(C(C)C)c(OC(=O)/C=C/c2ccccc2)c1	-1.3	i	i	i	i	-19	i	i	i
Cc1ccc(CSCc2ccc(C(=O)NCCC(C)C)o2)cc1	0.18	i	i	i	i	-6	i	i	i
SMILES	Kir21 block	KCNQ1 pot	KCNK9 inh	KCNQ1 block	KCNK3 inh	hERG rescue	KCNK9 inh conf	Kir2-1 spec	HEK293 Tl ctr
CCN1C(=O)[C@H]2[C@@H](c3ccc(-c4ccc(OC)cc4)c(OC)c3)N[C@@](CC(C)C)(C(=O)OC)[C@H]2C1=O	.	.	.	.	i	.	.	.	.
Cc1cc(Cl)ccc1C(=O)C1CCCN(C(=O)c2cncs2)C1 (stereo not drawn)	-1.1	i	i	i	i	-4	.	.	.
Cc1nn(C)c(C(=O)NNC(=S)Nc2ccc(F)cc2)c1[N+](=O)[O-]	0.74	i	i	i	i	-10	.	.	.
CCOC(=O)[C@@H]1[C@H]2COc3cc(OC)ccc3[C@H]2N2C(=O)N(c3cccc(F)c3)C(=O)[C@]12C	.	.	.	.	i	.	.	.	.
COc1ccc(NC(=S)NC(=O)c2cncc(Br)c2)c(OC)c1	0.05	i	i	i	i	-3	.	.	.
NS(=O)(=O)c1cc(C(=O)N2CCNC(=O)C2)ccc1Cl	-0.14	i	i	i	i	-8	.	.	.
CC(C)NC(=O)c1onc(CSc2ccc(Cl)cc2)c1C(=O)O	-0.71	i	i	i	i	-7	.	.	.
Cc1ccc(NC(=O)CN2C(=O)NC(Cc3c[nH]c4ccccc34)C2=O)cc1 (stereo not drawn)	.	.	.	.	i	.	.	.	.
O=C(NN1CCOCC1)c1ccc(Cl)cc1[N+](=O)[O-]	0.96	i	i	i	i	-11	.	.	.
CN1CCN(c2nc(-c3cccnc3)nc3ccccc23)CC1	1.5	i	i	i	i	-14	.	.	.
Nc1ccc(C2(c3ccc(N)cc3)OC(=O)c3ccccc32)cc1	0.24	i	i	i	i	-4	.	.	.
CN1CCN(C(=O)CCCN2C(=O)/C(=C/c3cccc(Br)c3)SC2=S)CC1	0	i	i	i	i	-21	i	i	i
COC(=O)C(C)Oc1cc(OC(C)C(=O)OC)c2c(C)c(Cl)c(=O)oc2c1 (stereo not drawn)	2.6	i	i	i	i	-10	i	i	i
